The Ki is a dissociation constant, usually derived from enzyme kinetics or from competition with a known ligand. A higher Ki goes with a looser hold on the target.

The text below walks through data of ChEMBL document CHEMBL1130053, “Synthesis and biological evaluation of the enantiomers of the potent and selective A1-adenosine antagonist 1,3-dipropyl-8-[2-(5,6-epoxynorbonyl)]-xanthine” (J Med Chem, 1997).

For one test, the target named is Adenosine A2 receptor (Rattus norvegicus, UniProt P29276+P30543). Kind of test: Binding affinity for Adenosine A2 receptor from rat striatal membranes.
The test system of test [1] is Rattus norvegicus. Kind of test: Urine output (collected per 4 h) in Saline -Loaded Rats at 0.1 mg /kg intravenous dose. Type of test: functional. An outline of the steps: (§1)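 Sprague-Dawley rats (250-350 g), 2 h equilibration, then tail-vein dosing (vehicle 50% saline/40% PEG/10% ethanol, 1.0 mL/kg). This was followed at once by 40 mL/kg saline po. Urine collected 4 h in metabolic cages, volume by weight, Na⁺/K⁺ by flame photometry. n = 6-7 per dose, mean ± SEM, 1-way ANOVA with Bonferroni test versus vehicle.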

Test [2] has as its system Rattus norvegicus. Briefly: Urine output (collected per 4 h) in Saline -Loaded Rats at 1.0 mg /kg intravenous dose. Format: functional. An outline of the steps: as §1
Test [3] relates to Rattus norvegicus. Briefly: Potassium ion output (collected per 4 h) in Saline -Loaded Rats at 0.1 mg /kg intravenous dose. Type of test: functional. An outline of the steps: as §1
Test [4] has as its target T1, Adenosine receptor A1 (Cavia porcellus, UniProt P47745).
T1 sequence (P47745 whole entry): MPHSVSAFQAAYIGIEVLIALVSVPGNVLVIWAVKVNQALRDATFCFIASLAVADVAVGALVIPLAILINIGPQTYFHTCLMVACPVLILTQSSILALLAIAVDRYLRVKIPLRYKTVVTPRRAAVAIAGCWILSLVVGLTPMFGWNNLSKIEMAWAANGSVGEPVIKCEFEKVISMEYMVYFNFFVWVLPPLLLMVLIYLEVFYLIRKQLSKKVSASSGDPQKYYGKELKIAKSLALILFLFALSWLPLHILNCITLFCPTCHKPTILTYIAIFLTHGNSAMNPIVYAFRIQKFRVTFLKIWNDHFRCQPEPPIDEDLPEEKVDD
Kind of test: Binding affinity for Adenosine A1 receptor from Guinea pig membranes.

Test [5] deals with Rattus norvegicus. Kind of test: Sodium ion output (collected per 4 h) in Saline -Loaded Rats at 1.0 mg /kg intravenous dose. Format: functional. The essentials:
as §1

For test [6], the system named is Rattus norvegicus. Briefly: Potassium ion output (collected per 4 h) in Saline -Loaded Rats at 1.0 mg /kg intravenous dose. Format: functional. The essentials: as §1
In test [7] the test system is Rattus norvegicus. Kind of test: Potassium ion output (collected per 4 h) in Saline -Loaded Rats at 0.01 mg /kg intravenous dose. Type of test: functional. The essentials: as §1
Test [8] concerns Rattus norvegicus. Briefly: Sodium ion output (collected per 4 h) in Saline -Loaded Rats at 0.1 mg /kg intravenous dose. Type of test: functional. The essentials: as §1
Test [9] has as its target T2, Adenosine receptor A1 (Rattus norvegicus, UniProt P25099).
T2 sequence (P25099 whole entry): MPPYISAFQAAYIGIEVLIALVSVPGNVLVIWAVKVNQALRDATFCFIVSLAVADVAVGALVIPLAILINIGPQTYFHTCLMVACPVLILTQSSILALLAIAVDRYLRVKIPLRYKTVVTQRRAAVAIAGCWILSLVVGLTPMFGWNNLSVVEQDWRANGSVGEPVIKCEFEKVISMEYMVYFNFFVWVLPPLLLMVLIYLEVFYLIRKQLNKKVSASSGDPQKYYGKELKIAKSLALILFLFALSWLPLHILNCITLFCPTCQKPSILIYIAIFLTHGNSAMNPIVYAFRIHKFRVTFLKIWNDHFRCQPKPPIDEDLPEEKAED
Kind of test: Binding affinity for Adenosine A1 receptor of rat forebrain.

The target of test [10] is T3, Adenosine receptor A1 (Homo sapiens, UniProt P30542).
T3 sequence (P30542 whole entry): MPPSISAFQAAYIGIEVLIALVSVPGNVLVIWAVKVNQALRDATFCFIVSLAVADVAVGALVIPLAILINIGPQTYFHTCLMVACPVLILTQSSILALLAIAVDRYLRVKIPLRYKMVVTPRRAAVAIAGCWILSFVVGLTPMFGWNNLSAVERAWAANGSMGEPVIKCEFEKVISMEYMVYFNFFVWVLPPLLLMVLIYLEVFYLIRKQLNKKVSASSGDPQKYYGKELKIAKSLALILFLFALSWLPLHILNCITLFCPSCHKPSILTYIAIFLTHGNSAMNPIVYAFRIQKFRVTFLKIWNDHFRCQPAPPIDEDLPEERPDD
Briefly: Inhibition of binding to membranes from HEK293 cells expressing human Adenosine A1 receptor. Type of test: cell membranes.

The test system of test [11] is Rattus norvegicus. Kind of test: Sodium ion output (collected per 4 h) in Saline -Loaded Rats at 0.01 mg /kg intravenous dose. Type of test: functional. An outline of the steps:
as §1

In test [12] the test system is Rattus norvegicus. Briefly: Urine output (collected per 4 h) in Saline -Loaded Rats at 0.01 mg /kg intravenous dose. Type of test: functional. The essentials:
as §1

On to `CCCn1c(=O)c2nc(C34CC5CC(CC3C5)C4)[nH]c2n(CCC)c1=O` [ROLOFYLLINE], for which the inhibition constant Ki on Adenosine A2 receptor came out at 510 nM.

As for `CCCn1c(=O)c2nc(C3CC4CC3C3OC43)[nH]c2n(CCC)c1=O` (stereo in doubt; 12), the Urine output with Rattus norvegicus [1] was 35.1 mL/kg; in the test on Rattus norvegicus [2] it was 37.1 mL/kg; in the test with Rattus norvegicus [12] it was 21.7 mL/kg. In addition, the K+ output in the test on Rattus norvegicus [3] was 1.34 mmol/kg; with Rattus norvegicus [6] it was 1.09 mmol/kg; in the test with Rattus norvegicus [7], 0.75 mmol/kg. Also, the inhibition constant Ki amounted to 1.43 nM at Adenosine receptor A1 [4], 0.67 nM on Adenosine receptor A1 [9], 0.45 nM on Adenosine receptor A1 [10] and 1250 nM at Adenosine A2 receptor. Moreover, the Na+ output in the test with Rattus norvegicus [5] was found to be 5.86 mmol/kg; with Rattus norvegicus [8], 5.29 mmol/kg; in the test with Rattus norvegicus [11], 3.02 mmol/kg.

As for `CCCn1c(=O)c2nc(C3CC4CC3C3OC43)[nH]c2n(CCC)c1=O` (stereo in doubt; 8), the Urine output in the test with Rattus norvegicus [1] was 31.3 mL/kg; in the test with Rattus norvegicus [2], 44.1 mL/kg; with Rattus norvegicus [12], 26.8 mL/kg. Moreover, the K+ output was 0.89 mmol/kg in the test on Rattus norvegicus [3], 1.84 mmol/kg in the test with Rattus norvegicus [6] and 0.97 mmol/kg in the test with Rattus norvegicus [7]. Also, the Ki on Adenosine receptor A1 [4] worked out at 3.17 nM; on Adenosine receptor A1 [9], 5.12 nM; at Adenosine receptor A1 [10], 0.8 nM; on Adenosine A2 receptor, 551 nM. Besides, the Na+ output in the test on Rattus norvegicus [5] was determined as 5.99 mmol/kg; with Rattus norvegicus [8] it was 4.56 mmol/kg; with Rattus norvegicus [11], 3.8 mmol/kg.

For the compound `CCCn1c(=O)c2nc(C3CC4CC3C3OC43)[nH]c2n(CCC)c1=O` (stereo in doubt), the Urine output with Rattus norvegicus [1] worked out at 33 mL/kg; in the test with Rattus norvegicus [2], 43.2 mL/kg; with Rattus norvegicus [12], 23.2 mL/kg. Also, the K+ output in the test with Rattus norvegicus [3] was determined as 1.22 mmol/kg; in the test with Rattus norvegicus [6], 1.42 mmol/kg; with Rattus norvegicus [7] it was 1.1 mmol/kg. Further, the inhibition constant (Ki) on Adenosine receptor A1 [4] is 3.15 nM; at Adenosine receptor A1 [9], 1.43 nM; on Adenosine receptor A1 [10], 0.82 nM; on Adenosine A2 receptor, 309 nM. In addition, the results for the Na+ output with Rattus norvegicus [5], in the test on Rattus norvegicus [8] and with Rattus norvegicus [11] were 6.54 mmol/kg, 5.14 mmol/kg and 3.54 mmol/kg, respectively.
